According to ChEMBL document CHEMBL2062365, “Suppressive effects of coumarins from Mammea siamensis on inducible nitric oxide synthase expression in RAW264.7 cells” (Bioorg Med Chem, 2012):
Active and inactive are the calls of the source. The calls are words filed in the database; no cut-off is given here.

Columns and labels:
RAW264.7 [1] = assay: Antiinflammatory activity in mouse RAW264.7 cells assessed as inhibition of LPS-induced NO production at 30 uM incubated for 10 mins prior to LPS-challenge measured after 18 hrs by Griess method relative to control; assay type: functional
Procedure, shortened: (§1)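 RAW264.7 cells (DMEM, 10% FBS, 37 °C, 5% CO2) seeded at 2.5 × 10^5 cells/well. After 6 h, nonadherent cells were washed off. Adherent cells were exposed to test compound for 10 min, then to LPS (E. coli 055:B5, final 10 µg/mL) for 18 h. Supernatant nitrite was measured by Griess reaction. Inhibition % = (A−B)/(A−C)×100, with C as the no-LPS control. IC50 was read graphically; N = 4, mean ± SEM. CAPE was the reference.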

RAW264.7 [2] = assay: Antiinflammatory activity in mouse RAW264.7 cells assessed as inhibition of LPS-induced NO production at 3 uM incubated for 10 mins prior to LPS-challenge measured after 18 hrs by Griess method relative to control
RAW264.7 [3] = assay: Antiinflammatory activity in mouse RAW264.7 cells assessed as inhibition of LPS-induced NO production at 10 uM incubated for 10 mins prior to LPS-challenge measured after 18 hrs by Griess method relative to control; assay type: functional; procedure, shortened: as §1
RAW264.7 [4] = assay: Antiinflammatory activity in mouse RAW264.7 cells assessed as inhibition of LPS-induced NO production at 1 uM incubated for 10 mins prior to LPS-challenge measured after 18 hrs by Griess method relative to control; assay type: functional; procedure, shortened: as §1
[5] = Cytotoxicity against mouse RAW264.7 cells assessed as cell viability at 30 uM after 18 hrs by MTT assay; assay type: cell-based; settings: read-out: Activity
Procedure, shortened: (§2)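 MTT viability assay. RAW264.7 cells seeded at 1.0 × 10^5 cells/well; after 6 h, nonadherent cells were washed off. Adherent cells were cultured with test compound for 18 h. MTT (5 mg/mL in PBS) was added for 2 h at 37 °C. Formazan was dissolved in isopropanol with 0.04 M HCl and OD read at 570 nm (reference 655 nm).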

RAW264.7 [6] = assay: Antiinflammatory activity in mouse RAW264.7 cells assessed as inhibition of LPS-induced NO production incubated for 10 mins prior to LPS-challenge measured after 18 hrs by Griess method; assay type: functional, cell-based; procedure, shortened: as §1
RAW264.7 [7] = assay: Antiinflammatory activity in mouse RAW264.7 cells assessed as inhibition of LPS-induced NO production at 10 uM relative to control; assay type: functional; procedure, shortened: as §1
[8] = Cytotoxicity against mouse RAW264.7 cells assessed as cell viability at 10 uM after 18 hrs by MTT assay; assay type: cell-based; settings: read-out: Activity; procedure, shortened: as §2
[9] = molecular target: MAP kinase p38 (Mus musculus) (UniProt P47811+O08911+Q9WUI1+Q9Z1B7); assay: Inhibition of p38 phosphorylation in LPS-induced mouse RAW264.7 cells at 1 to 30 uM incubated for 10 mins prior to LPS-challenge measured after 30 mins by Western blot analysis; assay type: cell-based
Procedure, shortened: (§3)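 RAW264.7 cells (5.0 × 10^6/well) adhered for 6 h. Compound was added for 10 min, then LPS (final 10 µg/mL) for 30 min. BCA-normalized lysates, 25 µg/lane, were run on 10% SDS–PAGE and transferred to PVDF. Phospho-proteins (p-JNK, p-p38, p-STAT1 Ser727) were blocked in Blocking One-P, others (NF-κB p65) in Blocking One. Primary antibodies 1:1000 for 1 h at rt; detection by ECL.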

[10] = molecular target: T1, Signal transducer and activator of transcription 1 (Mus musculus) (UniProt P42225); assay: Inhibition of STAT1 phosphorylation in LPS-induced mouse RAW264.7 cells incubated for 10 mins prior to LPS-challenge measured after 30 mins by Western blot analysis; assay type: cell-based; procedure, shortened: as §3
T1 sequence (whole entry): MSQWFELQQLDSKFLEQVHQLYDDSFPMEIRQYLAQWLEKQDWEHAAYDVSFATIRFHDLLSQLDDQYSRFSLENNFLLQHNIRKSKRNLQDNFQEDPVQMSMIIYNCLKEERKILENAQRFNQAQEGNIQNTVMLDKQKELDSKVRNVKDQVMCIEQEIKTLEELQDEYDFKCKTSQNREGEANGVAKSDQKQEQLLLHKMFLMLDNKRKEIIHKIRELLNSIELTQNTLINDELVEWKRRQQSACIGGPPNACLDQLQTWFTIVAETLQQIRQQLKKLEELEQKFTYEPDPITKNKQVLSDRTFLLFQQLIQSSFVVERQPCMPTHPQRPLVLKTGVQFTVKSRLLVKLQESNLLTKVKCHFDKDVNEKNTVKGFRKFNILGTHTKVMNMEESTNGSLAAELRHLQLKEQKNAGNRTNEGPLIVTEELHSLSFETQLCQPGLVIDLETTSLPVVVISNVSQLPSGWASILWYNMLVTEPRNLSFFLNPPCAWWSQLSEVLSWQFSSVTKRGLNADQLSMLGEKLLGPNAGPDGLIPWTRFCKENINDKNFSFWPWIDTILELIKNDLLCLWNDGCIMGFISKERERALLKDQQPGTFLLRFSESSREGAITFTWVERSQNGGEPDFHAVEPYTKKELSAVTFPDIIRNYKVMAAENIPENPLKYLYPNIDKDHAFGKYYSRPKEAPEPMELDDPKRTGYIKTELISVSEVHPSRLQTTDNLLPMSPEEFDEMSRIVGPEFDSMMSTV

RAW264.7 [11] = assay: Antiinflammatory activity in mouse RAW264.7 cells assessed as inhibition of LPS-induced iNOS expression at 1 to 30 uM incubated for 10 mins prior to LPS-challenge measured after 12 hrs by Western blot analysis; assay type: functional, cell-based
Procedure, shortened: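 RAW264.7 cells (5.0 × 10^6/well, 6-well) adhered for 6 h. Compound was added for 10 min, then LPS (final 10 µg/mL) for 12 h. Lysates were sonicated and normalized by BCA. 50 µg protein/lane was run on 10% SDS–PAGE and transferred to PVDF. Blots were probed for iNOS and β-actin (primary 1:1000, HRP secondary 1:5000) and detected by ECL.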

[12] = Cytotoxicity against mouse RAW264.7 cells assessed as cell viability at 3 uM after 18 hrs by MTT assay; assay type: cell-based; settings: read-out: Activity; procedure, shortened: as §2
RAW264.7 [13] = assay: Inhibition of SAPK/JNK phosphorylation in LPS-induced mouse RAW264.7 cells at 1 to 30 uM incubated for 10 mins prior to LPS-challenge measured after 30 mins by Western blot analysis; assay type: cell-based; procedure, shortened: as §3
RAW264.7 [14] = assay: Antiinflammatory activity in mouse RAW264.7 cells assessed as inhibition of LPS-induced NO production at 100 uM relative to control; assay type: functional; procedure, shortened: as §1

SMILES | IC50 (RAW264.7 [6]) [µM] | inhibition [9] | inhibition [10] | inhibition at 30 µM (RAW264.7 [1]) [%] | inhibition at 3 µM (RAW264.7 [2]) [%] | inhibition at 10 µM (RAW264.7 [3]) [%] | inhibition at 1 µM (RAW264.7 [4]) [%] | viability at 18 h, 30 µM [5] [%] | inhibition at 10 µM (RAW264.7 [7]) [%] | viability at 18 h, 10 µM [8] [%] | inhibition (RAW264.7 [11]) | viability at 18 h, 3 µM [12] [%] | inhibition (RAW264.7 [13]) | inhibition at 100 µM (RAW264.7 [14]) [%]
Nc1n[nH]c2nnc(-c3c(-c4ccccc4)nn4ccccc34)cc12 | – | – | – | – | – | – | – | – | 7.2 | – | – | – | – | –
CCC(C)C(=O)c1c(O)c(C/C=C(\C)CCC=C(C)C)c(O)c2c([C@@H](O)CC)cc(=O)oc12 (stereo partly drawn) [SURANGIN C] | 6.8 | – | – | 71.3 | 40.8 | 56.7 | 18.1 | 42.9 | – | 61.7 | – | – | – | –
CCCC(=O)c1c(O)c(C/C=C(\C)CCC=C(C)C)c(O)c2c([C@H](CC)OC(C)=O)cc(=O)oc12 [MAMMEASIN A] | 1.8 | inactive | Dose-dependent effect | 92 | 72.9 | 88.1 | 27.5 | 10.2 | – | 24.1 | Active | 56.4 | inactive | –
CC[C@H](O)c1cc(=O)oc2c(CC=C(C)C)c(O)c(C(=O)CC(C)C)c(O)c12 [KAYEASSAMIN G] | 0.8 | inactive | Dose-dependent effect | 72.3 | 55.9 | 81.5 | 51 | 83.7 | – | – | Active | – | inactive | –
O=C(/C=C/c1ccc(O)c(O)c1)OCCc1ccccc1 [CAFFEIC ACID PHENETHYL ESTER] | 3.8 | – | – | 100 | 45.7 | 98.4 | 5.4 | 15.6 | – | 76.4 | – | – | – | –
CC[C@H](OC(C)=O)c1cc(=O)oc2c(C(=O)CC(C)C)c(O)c(C/C=C(\C)CCC=C(C)C)c(O)c12 [MAMMEASIN B] | 6.4 | – | – | 88.2 | 31.1 | 64.7 | 0.6 | 13.6 | – | 20.2 | – | 60.3 | – | –
CC[C@H](O)c1cc(=O)oc2c(C(=O)CC(C)C)c(O)c(C/C=C(\C)CCC=C(C)C)c(O)c12 [SURANGIN D] | 6.2 | – | – | 74 | 41.1 | 55.4 | 22.7 | 104 | – | – | – | – | – | –
Oc1ccc(-c2nc(-c3ccncc3)c(-c3ccc(F)cc3)[nH]2)cc1 [SB-202190] | 16 | – | – | 70.2 | – | 36.8 | – | 81.4 | – | – | – | – | – | –
COc1cccc(-c2cc(=O)c3ccccc3o2)c1N | – | – | – | – | – | – | – | – | – | – | – | – | – | -2.4
CCC(C)C(=O)c1c(O)c(CC=C(C)C)c(O)c2c([C@H](CC)OC(C)=O)cc(=O)oc12 (stereo partly drawn) | 7.9 | – | – | 89.1 | 24.2 | 50.5 | -1.5 | 11 | – | 29.9 | – | 55.3 | – | –
CCC(C)C(=O)c1c(O)c(C/C=C(\C)CCC=C(C)C)c(O)c2c([C@H](CC)OC(C)=O)cc(=O)oc12 (stereo partly drawn) [SURANGIN B] | 5 | – | – | 91.1 | 35.7 | 74.3 | 8.5 | 18.1 | – | 42.3 | – | 67.1 | – | –

Further lines, with some results ahead:

IC50 (RAW264.7 [6]) [µM] | inhibition [9] | inhibition [10] | SMILES | inhibition at 30 µM (RAW264.7 [1]) [%] | inhibition at 3 µM (RAW264.7 [2]) [%] | inhibition at 10 µM (RAW264.7 [3]) [%] | inhibition at 1 µM (RAW264.7 [4]) [%] | viability at 18 h, 30 µM [5] [%] | inhibition at 10 µM (RAW264.7 [7]) [%] | viability at 18 h, 10 µM [8] [%] | inhibition (RAW264.7 [11]) | viability at 18 h, 3 µM [12] [%] | inhibition (RAW264.7 [13]) | inhibition at 100 µM (RAW264.7 [14]) [%]
26.6 | – | – | CCCC(=O)c1c(O)c(C/C=C(\C)CCC=C(C)C)c(O)c2c([C@@H](O)CC)cc(=O)oc12 [KAYEASSAMIN A] | 56.6 | 15 | 29.7 | 5 | 82.4 | – | – | – | – | – | –
19.7 | – | – | CCCC(=O)c1c(O)c2c(c3c([C@@H](O)CC)cc(=O)oc13)OC(C)(C)C=C2 [DEACETYLMAMMEA E/BC CYCLO D] | 62.3 | 20.2 | 33.1 | 15.1 | 107 | – | – | – | – | – | –
> 30 | – | – | CCCC(=O)c1c2c(c3oc(=O)cc(CCC)c3c1O)C=CC(C)(C)O2 | 13.8 | – | 9.9 | – | – | – | – | – | – | – | –
> 30 | – | – | CCC(C)C(=O)c1c2c(c3oc(=O)cc(-c4ccccc4)c3c1O)C=CC(C)(C)O2 (stereo not drawn) | 18.3 | – | 12.9 | – | – | – | – | – | – | – | –
1.3 | inactive | Dose-dependent effect | CC(C)=CCc1c(O)c(C(=O)C(C)C)c(O)c2c(-c3ccccc3)cc(=O)oc12 [MESUOL] | 103 | 83.4 | 89.4 | 33.7 | 10.1 | – | 27.2 | Active | 57.2 | inactive | –
> 30 | – | – | CCCc1cc(=O)oc2c3c(c(C(=O)C(C)CC)c(O)c12)OC(C)(C)C=C3 (stereo not drawn) | 13.3 | – | 10.6 | – | – | – | – | – | – | – | –
13 | – | – | CCCC(=O)c1c(O)c(CC=C(C)C)c2oc(=O)cc(-c3ccccc3)c2c1O [MAMMEA A/AC] | 67.6 | 14.2 | 46.9 | 0.6 | 96.8 | – | – | – | – | – | –
> 30 | – | – | CCCC(=O)c1c2c(c3oc(=O)cc(-c4ccccc4)c3c1O)C=CC(C)(C)O2 | 14.3 | – | 9.4 | – | – | – | – | – | – | – | –
6 | – | – | CCC(C)C(=O)c1c(O)c(CC=C(C)C)c2oc(=O)cc([C@@H](O)CC)c2c1O (stereo partly drawn) [KAYEASSAMIN F] | 63.1 | 41.3 | 60.7 | 31.4 | 31.5 | – | 55.2 | – | – | – | –
6.1 | – | – | CCCC(=O)c1c(O)c(CC=C(C)C)c2oc(=O)cc([C@@H](O)CC)c2c1O [KAYEASSAMIN E] | 63.8 | 38.8 | 67.1 | 38.7 | 42.2 | – | 42.8 | – | – | – | –
